HNF4A DNA FP: change in binding of human HNF4A to DNA, primary screen, biochemical, fluorescence polarization, FITC-DNA | Hepatocyte nuclear factor 4-alpha (Homo sapiens), P41235 | 1 h | activity change, % at 10 µM | 360,000 tested, 0.3% active | AID 1224865, 2016; in the data active means activity change above about 30%, passing the limit was not always enough
Target sequence (P41235 whole entry, looked up): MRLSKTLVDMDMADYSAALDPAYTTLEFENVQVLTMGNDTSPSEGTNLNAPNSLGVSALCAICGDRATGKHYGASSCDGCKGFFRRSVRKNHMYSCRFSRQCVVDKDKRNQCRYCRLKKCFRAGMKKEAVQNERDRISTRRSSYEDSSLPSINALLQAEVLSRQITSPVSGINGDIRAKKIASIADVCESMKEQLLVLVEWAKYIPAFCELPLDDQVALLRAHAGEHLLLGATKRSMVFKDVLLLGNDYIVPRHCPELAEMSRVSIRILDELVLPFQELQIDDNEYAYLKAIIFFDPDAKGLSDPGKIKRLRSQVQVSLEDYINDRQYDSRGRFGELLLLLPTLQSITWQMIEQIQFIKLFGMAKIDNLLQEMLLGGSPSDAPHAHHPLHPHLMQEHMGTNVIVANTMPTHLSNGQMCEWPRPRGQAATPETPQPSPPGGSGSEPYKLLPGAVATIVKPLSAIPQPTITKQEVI
Rpn11 inh: Rpn11 (PSMD14) deubiquitinase inhibitors, primary screen, biochemical, fluorescence polarization, uHTS; human 26S proteasome, Ub4-pepOG fluorescence polarization; 20S core pre-blocked with epoxomicin; calls only at 20 µM; 360,000 tested, 0.59% active; 26S proteasome non-ATPase regulatory subunit 14 (Homo sapiens), O00487; AID 588493, 2011;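 active means inhibition at 20 µM, scaled to each plate's controls, above about 33%, limit read from the data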
CSN inh: inhibitors of CSN-mediated cullin deneddylation, primary screen, biochemical, fluorescence polarization, uHTS. COP9 signalosome complex subunit 5 (Homo sapiens), Q92905. Purified CSN, SCF-Nedd8-OG deneddylation. inhibition, % at 12.5 µM. 360,000 tested, 0.38% active;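 active means pattern-corrected inhibition above about 35%, with an unprinted fluorescence ratio check between 0.5 and 1.5, limit read from the data, passing the limit was not always enough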;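 further: 0% = enzyme with substrate and 100% = substrate without enzyme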
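Schedule: reaction 90 min, room temperature / Assay system: HEK293T-derived human Csn5 enzyme / Input: Csn5 at 0.24 nM final / Measure: inhibition of Csn5 cleavage, % / Control set: substrate-only high control, full reaction low control / Technique: fluorescence polarization of the substrate / Buffer or medium: Tris/NaCl/DTT buffer, pH 7.5 / Reagent: SCFSkp2-Nedd8OG substrate at 10 nM final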
TPT1 inhibitor: Candida albicans TPT1 enzyme inhibitors, primary screen, biochemical, fluorescence polarization. recombinant caTPT1, FP RNA substrate dephosphorylation. inhibition, % at 5 µM. 300,000 tested, 0.81% active;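 active means inhibition above the mean of all tested compounds plus 3 SD, set per screening campaign, cut at about 24% in these data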;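 further: plate controls were DMSO alone for no effect and ferristatin control at 100 nM for full effect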
Rpn11 inh conf: Rpn11 (PSMD14) deubiquitinase inhibitors, confirmation, biochemical, fluorescence polarization, single concentration; shares compounds with Rpn11 inh; purified human 26S proteasome, Ub4-pepOG fluorescence polarization; proteasome pretreated with epoxomicin; inhibition, % at 20 µM; 1,900 tested, 29% active
MMP-2 counter: MMP-2 enzyme inhibition, confirmation, counter-screen for RPN11 inhibitor project, biochemical, fluorescence, single concentration; 1,900 tested, 4% active; shares compounds with Rpn11 inh; AID 602330, 2012; inhibition, % at 20 µM; recombinant MMP-2, FRET peptide cleavage fluorescence;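 further: human MMP-2 activated beforehand with APMA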
Thrombin inh: bovine thrombin protease inhibition, confirmation, counter-screen for Rpn11 inhibitor project, biochemical, fluorescence polarization, single concentration; shares compounds with Rpn11 inh; bovine thrombin cleavage of Ub4-pepOG; inhibition, % at 20 µM; 1,900 tested, 13% active; AID 602333, 2012;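 active means mean inhibition at least 40% at 20 µM, or signal 3 deviations below plate average, so some actives read negative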;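 further: plate controls were thrombin with DMSO for no effect and buffer wells lacking thrombin for full effect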
Starred values were filed as active, the others as inactive; i = inactive; / = no result given; + = active, no number. Sampled rows, rich in hits. Any-hit rate of the full collection: about 1.5%. Unless noted, no stated cut-off is given here; in the data, active means inhibition above about 40%; inactive means the rest.

SMILES	HNF4A DNA FP	Rpn11 inh	CSN inh	TPT1 inhibitor	Rpn11 inh conf	MMP-2 counter	Thrombin inh
CC(C)(C)C(=O)Nc1nnc(SCC(=O)NCc2cccs2)s1	-2	i	-5	-5	/	/	/
Cc1cc(C)c(S(=O)(=O)N2C[C@H]3CON(C)[C@H]3C[C@H]2c2ccc(N3CCCCC3)cc2)c(C)c1	28	+	14	/	96*	-26	87*
CCOC(=O)/C(C#N)=C\c1ccc(O)c(OC)c1	5	i	2	9	/	/	/
O=C1CCCN1CCCNc1ccc2nnc(CCC(=O)N3CCN(c4ccc(F)cc4)CC3)n2n1	4	i	2	-2	/	/	/
COc1ccc(OCC(=O)NNC(=O)c2cccs2)cc1	-31	+	-7	-2	-29	-41	-22
CN(C)CCCN1C(=O)c2cccc3cccc(c23)C1=O	-3	i	4	-4	/	/	/
O=c1ncn(C2CCCCC2)c(=O)[nH]1	-2	i	-1	/	/	/	/
O=C(NCc1cccnc1)/C(=C/c1ccc(-c2cccc(Cl)c2)o1)S(=O)(=O)c1ccccc1	1	i	0	-2	/	/	/
COC(=O)c1ccc(NC(=O)CCn2c(=O)oc3ccccc32)cc1	0	i	2	0	/	/	/
O=C(N/N=C/c1ccc(-c2ccc(S(=O)(=O)Nc3ncccn3)cc2)o1)c1cc2ccccc2cc1O	-8	+	32	-1	51*	-19	35
COc1cccc(NC(=O)CN(C)C(=O)c2cc(C)on2)c1	-1	i	-4	-1	/	/	/
COc1ccc(C(=O)Oc2c(C)occc2=O)cc1OC	0	i	0	-4	/	/	/
COc1ccc(Cl)cc1NC(=O)CCCNC(=O)c1ccc(Cl)cc1	8	+	4	-5	7	-1	3
O=C(CN1C(=O)NC2(CCCC2)C1=O)c1ccc(Cl)s1	2	i	-2	-2	/	/	/
CCc1ccccc1NC(=O)/C(C#N)=C/c1ccc(Sc2ccccc2)o1	3	i	-4	5	/	/	/
COc1ccc(/C=N/NC(=O)c2ccc(COc3ccccc3Cl)o2)cc1	0	i	-5	-1	/	/	/
CCOC(=O)c1ccc(NC(=O)Nc2ccc(F)cc2)cc1	-1	i	2	-1	/	/	/
O=c1[nH]c(CN2CCN(c3ccccc3)CC2)nc2scc(-c3ccccc3)c12	12	+	-1	10	14	9	-5
O=C(Nc1ccc(-c2nc3cc(Cl)ccc3c(=O)o2)cc1)c1ccco1	-4	+	13	-2	-6	-21	-25
CCC(C(=O)O)N1C(=O)C2CCCCC2C1=O (centres undefined)	0	i	-1	0	/	/	/
O=C(O)CN1C(=O)/C(=C/c2ccc(N3CCCCC3)o2)SC1=S	-9	i	8	9	/	/	/
COCCn1cc(C(=O)c2cc(Br)ccc2O)cc(C#N)c1=O	9	+	-8	17	8	21	4
CSc1ccccc1NC(=O)CN(C)C(=O)COc1ncnc2ccccc12	-2	i	-4	/	/	/	/
C=CCn1cnc2c(c1=O)c1nc3ccccc3nc1n2/N=C/c1cccc(OC)c1OC	2	+	59*	-3	5	-25	-2
N#CC12C(N)=NC3(OCCO3)C1(C#N)C1=C(CCC1)NC2c1ccccc1 (centres undefined)	3	i	-4	-22	/	/	/
SMILES	HNF4A DNA FP	Rpn11 inh	CSN inh	TPT1 inhibitor	Rpn11 inh conf	MMP-2 counter	Thrombin inh
O=C(Nc1cccc(O)c1)N1CCOCC1	0	i	-2	0	/	/	/
N#C/C(=C\C1=C(N2CCOCC2)C(=C\c2ccc(Cl)cc2)/CC1)C(=O)Nc1ccccc1F	28	+	17	16	56*	3	-34
CC(=O)c1sc2nc(CSc3nncn3C)[nH]c(=O)c2c1C	1	+	-1	6	4	-74	8
Cc1occc1-c1nnc(SCC(=O)NCCc2ccccc2)n1Cc1ccccc1	6	+	5	6	13	-23	11
COc1ccc2nc(SCC(=O)Nc3ccc(S(=O)(=O)N4CCCC4)cc3)c(C#N)cc2c1	18	+	10	1	21	-35	3
Cc1cc(C)cc(N=C2NC(=O)/C(=C/c3cccs3)S2)c1	0	i	-1	0	/	/	/
S=C(c1cn(CCOc2cccc3ccccc23)c2ccccc12)N1CCCC1	7	+	10	1	52*	-34	28
CC(=O)C1=C(C)NC(SCC(=O)c2ccc(Cl)c(Cl)c2)=C(C#N)C1c1ccco1 (centres undefined)	16	+	11	20	22	45*	15
Cc1cc(SCC(=O)NN)c2cc(Br)ccc2n1	3	+	9	1	3	-28	-5
COc1ccc(-c2csc(C(C)(O)c3cccc(F)c3)n2)cn1 (centres undefined)	-2	i	-3	/	/	/	/
Cc1ccc(Cc2c(-c3ccco3)nc3c4ccccc4ccn23)cc1	18	+	22	/	35	40*	-8
CC1=C(C(=O)N(C)C)CC(CC(=O)NC2CCCC2)C(=O)N1CCC1=CCCCC1 (centres undefined)	-1	i	-5	/	/	/	/
O=C(N/N=C/c1ccncc1)c1ccc(NC(=O)c2ccc(Cl)cc2)cc1	6	+	12	1	17	-6	2
Cc1c(C(=O)O)sc2nc(CSc3nnc(-c4ccc(F)cc4)n3C)[nH]c(=O)c12	-5	i	-4	1	/	/	/
COc1ccccc1Cc1c(-c2cccc(Br)c2)nc2c(C)cc(Br)cn12	12	+	4	/	15	-7	20
Cc1nc(C)c(C(=O)N/N=C/c2cc(Br)ccc2O)s1	5	+	6	24	5	-34	10
CC(=O)Cn1c(C(F)(F)F)nc2ccccc21	-1	i	3	-6	/	/	/
